# Experimental data as given in paper PMC7263024 (General and comparative endocrinology, 2019).
# “Also recorded” adds a separate entry of the source.
# Experiments:
# hMc2r = conditions: ref Metherell et al., 2005; Sebag and Hinkle, 2007; cited from earlier work
# zebrafish Mc4r = conditions: 2013, cited from earlier work
# Mc2r and Mc5r orthologs = conditions: ref Thomas et al., 2018, Dores et al., Barney et al., 2019; cited from earlier work
# mouse Mc4r = conditions: activation by NDP-MSH; ref Asai et al., 2013; cited from earlier work
# gMc3r/gMrap1 = assay: cAMP-reporter gene assay, gMc3r co-expressed with gMrap1; assay type: cell-based, spotted gar (Lepisosteus oculatus); conditions: Fig. 4A, vs gMc3r alone; for effect of gMrap1 co-expression on ligand sensitivity: p = 0.49 (hACTH(1–24)), p = 0.98 (NDP-MSH)
# Summary of the method: (§1)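 CHO cells (F12K, 10% FBS, 37 °C, 5% CO2) nucleofected with 2 μg each of gar receptor cDNA, with or without gar Mrap1 or Mrap2, plus CRE-luciferase. After 48 h, stimulated 4 h at 37 °C in serum-free medium with hACTH(1–24) 10−13–10−6 M or NDP-MSH 10−12–10−6 M. Luminescence read after a 5 min luciferase reagent step. Medium-only background subtracted. EC50 from Michaelis-Menten fits; triplicates.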
# gMc1r = assay: cAMP-reporter gene assay, gMc1r expressed alone; assay type: cell-based, spotted gar (Lepisosteus oculatus); conditions: comparison of EC50 values, p < 0.001
# gMc1r/gMrap1 = assay: cAMP-reporter gene assay, gMc1r co-expressed with gMrap1; assay type: cell-based, spotted gar (Lepisosteus oculatus); conditions: Fig. 3A, vs gMc1r alone; for effect of gMrap1 co-expression on Vmax value: hACTH(1–24) p < 0.001, NDP-MSH p = 0.02, T-test; for effect of gMrap1 co-expression on ligand sensitivity: p = 0.90 (hACTH(1–24)), p = 0.92 (NDP-MSH)
# Summary of the method: as §1
# gMc3r/gMrap2 = assay: cAMP-reporter gene assay, gMc3r co-expressed with gMrap2; assay type: cell-based, spotted gar (Lepisosteus oculatus); conditions: Fig. 4B, vs gMc3r alone; for effect of gMrap2 co-expression on Vmax value: hACTH(1–24) p – 0.99, NDP-MSH p > 0.001 (so in the source), T-test; for effect of gMrap2 co-expression on ligand sensitivity: p = 0.98 (both ligands)
# gMc4r/gMrap2 = assay: cAMP-reporter gene assay, gMc4r co-expressed with gMrap2; assay type: cell-based, spotted gar (Lepisosteus oculatus); conditions: Fig. 5B; vs gMc4r alone; p < 0.001 (both ligands); T-test
# gMc5r/gMrap1 = assay: cAMP-reporter gene assay, gMc5r co-expressed with gMrap1; assay type: cell-based, spotted gar (Lepisosteus oculatus); conditions: Fig. 6A, 6B, vs gMc5r alone; for effect of gMrap1 co-expression on Vmax: hACTH(1–24) p = 0.44, NDP-MSH p = 0.01, T-test; for effect of gMrap1 co-expression on ligand sensitivity: hACTH(1–24) p = 0.5, NDP-MSH p = 0.64
# Summary of the method: as §1
# gMc4r = assay: cAMP-reporter gene assay, gMc4r expressed alone; assay type: cell-based, spotted gar (Lepisosteus oculatus); conditions: p = 0.11
# Summary of the method: as §1
# gMc3r = assay: cAMP-reporter gene assay, gMc3r expressed alone; assay type: cell-based, spotted gar (Lepisosteus oculatus); conditions: p = 0.03
# gMc1r/gMrap2 = assay: cAMP-reporter gene assay, gMc1r co-expressed with gMrap2; assay type: cell-based, spotted gar (Lepisosteus oculatus); conditions: Fig. 3B, vs gMc1r alone; for effect of gMrap2 co-expression on Vmax value: hACTH(1–24) P = 0.43, NDP-MSH p = 0.42, T-test; for effect of gMrap2 co-expression on ligand sensitivity: p = 0.12 (hACTH(1–24)), p = 0.28 (NDP-MSH)
# Summary of the method: as §1
# gMc5r = assay: cAMP-reporter gene assay, gMc5r expressed alone; assay type: cell-based, spotted gar (Lepisosteus oculatus); conditions: p = 0.07, T-test
# gMc5r/gMrap2 = assay: cAMP-reporter gene assay, gMc5r co-expressed with gMrap2; assay type: cell-based, spotted gar (Lepisosteus oculatus); conditions: Fig. 6A, 6B, vs gMc5r alone; for effect of gMrap2 co-expression on Vmax: hACTH(1–24) p = 0.001, NDP-MSH p = 0.007, T-test; for effect of gMrap2 co-expression on ligand sensitivity: hACTH(1–24) p = 0.5
# Summary of the method: as §1
# gMc2r/gMrap1 = assay: cAMP-reporter gene assay, gMc2r co-expressed with gMrap1; assay type: cell-based, spotted gar (Lepisosteus oculatus)
# Summary of the method: as §1
# hMc2r/mMrap1 = conditions: ref Liang et al., 2011; cited from earlier work
# gMc4r/gMrap1 = assay: cAMP-reporter gene assay, gMc4r co-expressed with gMrap1; assay type: cell-based, spotted gar (Lepisosteus oculatus); conditions: Fig. 5A, vs gMc4r alone; for effect of gMrap1 co-expression on ligand sensitivity: p = 0.49 (hACTH(1–24)), p = 0.98 (NDP-MSH)
# Summary of the method: as §1
# gMc2r/gMrap2 = assay: cAMP-reporter gene assay, gMc2r co-expressed with gMrap2; assay type: cell-based, spotted gar (Lepisosteus oculatus); conditions: Fig. 2A, CHO cells, CRE-Luciferase, 4 h at 37 °C, 10^−13M to 10^−6M, n = 3
# Summary of the method: as §1
# [1] = test system: Gallus gallus (chicken; c) Mc5r with cMrap1; conditions: ref Thomas et al., 2018; cited from earlier work
# gMc2r = assay: cAMP-reporter gene assay, gMc2r expressed alone; assay type: cell-based, spotted gar (Lepisosteus oculatus); conditions: Fig. 2A; CHO cells, CRE-Luciferase, 4 h at 37 °C, 10^−13M to 10^−6M; n = 3
# Summary of the method: as §1
Substance,effect of gMrap1 co-expression on Vmax value (gMc3r/gMrap1),effect of gMrap1 co-expression on ligand sensitivity (gMc3r/gMrap1),effect of gMrap1 co-expression on Vmax value (gMc1r/gMrap1),effect of gMrap1 co-expression on ligand sensitivity (gMc1r/gMrap1),effect of gMrap2 co-expression on Vmax value (gMc3r/gMrap2),effect of gMrap2 co-expression on ligand sensitivity (gMc3r/gMrap2),effect of gMrap2 co-expression on Vmax (gMc4r/gMrap2),effect of gMrap1 co-expression on Vmax (gMc5r/gMrap1),effect of gMrap1 co-expression on ligand sensitivity (gMc5r/gMrap1),efficacy of hACTH(1–24) compared with NDP-MSH (gMc4r),effect of gMrap2 co-expression on Vmax value (gMc1r/gMrap2),effect of gMrap2 co-expression on ligand sensitivity (gMc1r/gMrap2),effect of gMrap2 co-expression on Vmax (gMc5r/gMrap2),effect of gMrap2 co-expression on ligand sensitivity (gMc5r/gMrap2),effect of gMrap1 co-expression on Vmax value (gMc4r/gMrap1),effect of gMrap1 co-expression on ligand sensitivity (gMc4r/gMrap1),also measured
ACTH,–,–,–,–,–,–,–,–,–,–,–,–,–,–,–,–,stimulation of hMc2r/Mrap1 by ACTH (hMc2r): in the correct configuration to be stimulated by ACTH; effect of Mrap2 co-expression on sensitivity for activation by ACTH (zebrafish Mc4r; ref Josep Agulleiro et al.): sensitivity for activation by ACTH increases as well; effect of Mrap1 co-expression on sensitivity to stimulation by ACTH (Mc2r and Mc5r orthologs): enhanced sensitivity to stimulation by ACTH
"Nle^4, D-Phe^7-α-MSH [NDP-MSH]",no effect on the Vmax value,had no effect on sensitivity to stimulation,decrease in the Vmax value,had no effect on sensitivity to stimulation; also recorded: no effect on the sensitivity of gMc1r,decrease in the Vmax value,no effect either positive or negative on the sensitivity of gMc3r,statistically higher than the Vmax for the dose response curve when gMc4r was expressed alone; also recorded: comparable in magnitude to the Vmax value for the gMc4r/gMrap2 cells stimulated hACTH(1–24); also recorded: the amplitude of stimulation (Vmax) also increased for both ligands,increase in Vmax,"had no effect on sensitivity to stimulation; also recorded: no effect, either positive or negative, on the sensitivity of the receptor",can be activated with equal efficacy,no effect on the Vmax value,"no effect, in either a positive or negative manner, on the sensitivity of gMc1r",increase in Vmax,"did not increase sensitivity; also recorded: no effect, either positive or negative, on the sensitivity of the receptor",no effect on the Vmax value,had no effect on sensitivity to stimulation; also recorded: no statistical effect on the sensitivity of gMc4r,"effect of Mrap2 co-expression on ligand sensitivity (mouse Mc4r): enhances ligand sensitivity of the receptor to activation by NDP-MSH; sensitivity to NDP-MSH compared with hACTH(1–24) (gMc1r): much more sensitive to stimulation by NDP-MSH than to stimulation by hACTH(1–24); effect of Mrap2 co-expression on ligand sensitivity (zebrafish Mc4r; activation by NDP-MSH, ref Sebag et al.): enhances ligand sensitivity of the receptor to activation by NDP-MSH; sensitivity to NDP-MSH compared with hACTH(1–24) (gMc3r): higher sensitivity for stimulation by NDP-MSH than by stimulation with hACTH(1–24); EC50 of NDP-MSH compared with hACTH (1–24) (gMc5r): not statistically different from stimulation with hACTH (1–24); activation of gMc2r/gMrap1 by NDP-MSH (gMc2r/gMrap1; Fig. 2B, CHO cells, 4 h at 37 °C, 10^−12M to 10^−6M, n = 3): low level of activation (only at 10^−7M and 10^−6M); also recorded: activation was observed, but only at concentrations of 10^−7 M and 10^−6M; also recorded: weak activation only at 10 ^7M and 10^−6M; also recorded: could be activated to a limited degree by NDP-MSH at concentrations of 10^−7M and 10^−6M; degree of stimulation relative to stimulation at saturation by hACTH(1–24) (gMc2r/gMrap1; NDP-MSH at 10^−6 M vs 10^−9M hACTH(1–24), Fig. 2B): roughly 40%; response to NDP-MSH (hMc2r/mMrap1): did not evoke a response"
"hACTH(1–24): Human (h) ACTH(1–24), purchased from Sigma-Aldrich; 96% primary sequence identity with gACTH(1–24)",no effect on the Vmax value,had no effect on sensitivity to stimulation,decrease in the Vmax value,had no effect on sensitivity to stimulation,no effect on the Vmax value,no effect either positive or negative on the sensitivity of gMc3r,statistically higher than the Vmax for the dose response curve when gMc4r was expressed alone; also recorded: the amplitude of stimulation (Vmax) also increased for both ligands,no change in the Vmax value,"had no effect on sensitivity to stimulation; also recorded: negligible shift in sensitivity; also recorded: no effect, either positive or negative, on the sensitivity of the receptor",can be activated with equal efficacy,no effect on the Vmax value,"no effect, in either a positive or negative manner, on the sensitivity of gMc1r",increase in the Vmax value,"did not affect sensitivity; also recorded: no effect, either positive or negative, on the sensitivity of the receptor",no effect on the Vmax value,had no effect on sensitivity to stimulation; also recorded: no statistical effect on the sensitivity of gMc4r,"activation of gMc2r co-expressed with gMrap2 (gMc2r/gMrap2): activation did not occur; also recorded: gMrap2 did not facilitate activation of gMc2r; activation of gMc2r co-expressed with gMrap2 (gMc2r/gMrap2; listed as hACTH (1–24)): there was no activation; effect of gMrap1 co-expression on ligand sensitivity (gMc3r/gMrap1; listed as hACTH (1–24)): no effect either positive or negative on sensitivity; activation of gMc2r co-expressed with gMrap1 by hACTH(1–24) (gMc2r/gMrap1; Fig. 2A, CHO cells, CRE-Luciferase, 4 h at 37 °C, n = 3): obligatory requirement for co-expression with gMrap1 in order for the receptor to be activated by hACTH(1–24); also recorded: activation of the receptor was recovered; concentration at which activation reached saturation (gMc2r/gMrap1; Fig. 2B, CHO cells, 4 h at 37 °C): 10^−9 M; effect of cMrap1 co-expression on sensitivity to stimulation [1]: significantly increased the sensitivity; activation of gMc2r expressed alone by hACTH(1–24) (gMc2r): activation of gMc2r did not occur when the receptor was expressed alone; also recorded: did not result in activation of the receptor; also recorded: no activation when expressed alone"
